The values that follow come from ChEMBL document CHEMBL1123476, “Synthesis of congeners and prodrugs of the benzene maleimide photoadduct mitindomide as potential antitumor agents. 2” (J Med Chem, 1986).

Values joined by “and” are separate entries in the source; they are usually repeats but may differ in a detail not shown here. Equal values may be shown once.

The nature of data set [1]: Solubility was determined; INS= less than 0.1. Format: physicochemical.
Data set [2] concerns P388. The data set is described as follows: Compound was tested for antitumor activity in P-388 lymphocytic leukemia system at 200 mg/kg dose levels per injection; 3/6. Type of data set: functional, Mus musculus. The method, boiled down: (§1)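 P-388 leukemia in animals, Q01D×09 schedule: dose given daily for 9 days, in mg/kg per injection. Read-outs are survivors on day 4 (live/total animals), body-weight difference test minus control (g), and % T/C (median lifetime of treated ÷ median lifetime of controls × 100). Some compounds were tested in independent runs at different times.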

The test system of data set [3] is P388. The data set is described as follows: Compound was tested for antitumor activity in P-388 lymphocytic leukemia system at 200 mg/kg dose levels per injection; 5/6. Type of data set: functional, Mus musculus. The method, boiled down:
as §1

Data set [4] relates to P388. Description: Compound was tested for antitumor activity in P-388 lymphocytic leukemia system at 100 mg/kg dose levels per injection; 5/6. Format: functional, Mus musculus. The method, boiled down: as §1
In data set [5] the test system is P388. The data set is described as follows: (§2) Antitumor activity in P-388 lymphocytic leukemia system at 100 mg/kg dose levels per injection. Type of data set: functional, Mus musculus. The method, boiled down:
as §1

Data set [6] relates to P388. Description: Compound was tested for antitumor activity in P-388 lymphocytic leukemia system at 12.5 mg/kg dose levels per injection; 6/6. Type of data set: functional, Mus musculus. Put shortly:
as §1

For data set [7], the system named is P388. The data set is described as §2. Format: functional, Mus musculus. Put shortly:
(§3)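 P-388 leukemia in vivo, dosed Q01D×09 (one injection daily for 9 days, mg/kg per injection). Activity is %T/C, the median lifetime of treated animals divided by that of controls, ×100. Live animals on day 4 were counted against the total (survivors day 4). Repeat tests were done independently at different times.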
The source holds these as a separate data set.

Data set [8] deals with P388. Description: (§4) Antitumor activity in P-388 lymphocytic leukemia system at 50 mg/kg dose levels per injection. Type of data set: functional, Mus musculus. The method, boiled down:
as §1

Data set [9] deals with P388. Description: Compound was tested for antitumor activity in P-388 lymphocytic leukemia system at 25 mg/kg dose levels per injection; 6/6. Format: functional, Mus musculus. Put shortly:
as §1

In data set [10] the test system is P388. Description: Compound was tested for antitumor activity in P-388 lymphocytic leukemia system The difference in body weight was calculated at 12.5 mg/kg dose levels per injection. Type of data set: functional, Mus musculus.
The test system of data set [11] is P388. The data set is described as follows: Compound was tested for antitumor activity in P-388 lymphocytic leukemia system at 12.5 mg/kg dose levels per injection. Format: functional, Mus musculus. Put shortly: as §3
For data set [12], the system named is P388. The data set is described as follows: Compound was tested for antitumor activity in P-388 lymphocytic leukemia system at 200 mg/kg dose levels per injection. Type of data set: functional, organism-based. Also on record: dose 200 mg/kg. To be noted: Mus musculus. Put shortly: as §3
Data set [13] deals with P388. The data set is described as follows: Antitumor activity in P-388 lymphocytic leukemia system at 25 mg/kg dose levels per injection. Type of data set: functional, Mus musculus. Put shortly: as §3
Data set [14] deals with P388. The data set is described as §4. Type of data set: functional, Mus musculus. Put shortly:
as §3
The source holds these as a separate data set.

The subject of data set [15] is P388. Description: Compound was tested for antitumor activity in P-388 lymphocytic leukemia system at 200 mg/kg dose levels per injection. Format: functional, Mus musculus. The method, boiled down:
as §3

In data set [16] the test system is P388. Description: Compound was tested for antitumor activity in P-388 lymphocytic leukemia system at 191.2 mg/kg dose levels per injection; 0/6. Format: functional, Mus musculus. The method, boiled down: as §1
Data set [17] concerns P388. The data set is described as follows: Compound was tested for antitumor activity in P-388 lymphocytic leukemia system at 114.7 mg/kg dose levels per injection; 2/6. Format: functional, Mus musculus. The method, boiled down:
as §1

The subject of data set [18] is P388. Description: Compound was tested for antitumor activity in P-388 lymphocytic leukemia system at 24.8 mg/kg dose levels per injection; 6/6. Format: functional, Mus musculus. Put shortly: as §1
In data set [19] the test system is P388. Description: Compound was tested for antitumor activity in P-388 lymphocytic leukemia system at 68.8 mg/kg dose levels per injection; 6/6. Type of data set: functional, Mus musculus. The method, boiled down:
as §1

Data set [20] has as its system P388. The data set is described as follows: Compound was tested for antitumor activity in P-388 lymphocytic leukemia system at 41.3 mg/kg dose levels per injection; 6/6. Type of data set: functional, Mus musculus. The method, boiled down: as §1
Data set [21] deals with P388. The data set is described as follows: Compound was tested for antitumor activity in P-388 lymphocytic leukemia system. The difference in body weight was calculated at 24.8 mg/kg dose levels per injection. Format: functional, Mus musculus.
Data set [22] has as its system P388. Description: Compound was tested for antitumor activity in P-388 lymphocytic leukemia system and the difference in body weight was calculated at 114.7 mg/kg dose levels per injection. Format: functional, Mus musculus.
Data set [23] concerns P388. The data set is described as follows: Compound was tested for antitumor activity in P-388 lymphocytic leukemia system and the difference in body weight was calculated at 41.3 mg/kg dose levels per injection. Type of data set: functional, Mus musculus.
Data set [24] concerns P388. Description: Compound was tested for antitumor activity in P-388 lymphocytic leukemia system and the difference in body weight was calculated at 68.8 mg/kg dose levels per injection. Format: functional, Mus musculus.
Data set [25] relates to P388. Description: Compound was tested for antitumor activity in P-388 lymphocytic leukemia system at 24.8 mg/kg dose levels per injection. Format: functional, Mus musculus. Put shortly: as §3
The test system of data set [26] is P388. Description: Compound was tested for antitumor activity in P-388 lymphocytic leukemia system at 41.3 mg/kg dose levels per injection. Type of data set: functional, Mus musculus. The method, boiled down: as §3
Data set [27] concerns P388. The data set is described as follows: Compound was tested for antitumor activity in P-388 lymphocytic leukemia system at 68.8 mg/kg dose levels per injection. Format: functional, Mus musculus. The method, boiled down: as §3
The test system of data set [28] is P388. Description: Antitumor activity in P-388 lymphocytic leukemia system at 200 mg/kg dose levels per injection. Type of data set: functional, Mus musculus. Put shortly:
as §1

The test system of data set [29] is P388. The data set is described as follows: Compound was tested for antitumor activity in P-388 lymphocytic leukemia system at 25 mg/kg dose levels per injection. Format: functional, Mus musculus. The method, boiled down: as §3
Data set [30] concerns P388. Description: Compound was tested for antitumor activity in P-388 lymphocytic leukemia system. at 200 mg/kg dose levels per injection. Type of data set: functional, Mus musculus. The method, boiled down:
as §3

Data set [31] in a line: Solubility was determined. Format: physicochemical.
For data set [32], the system named is P388. The data set is described as follows: Compound was tested for antitumor activity in P-388 lymphocytic leukemia system at 200 mg/kg dose levels per injection; 0/6. Type of data set: functional, Mus musculus. Put shortly:
as §1

Data set [33] deals with P388. The data set is described as follows: Compound was tested for antitumor activity in P-388 lymphocytic leukemia system at 100 mg/kg dose levels per injection; Toxic. Type of data set: functional, organism-based. Also on record: dose 100 mg/kg. To be noted: Mus musculus. Put shortly:
as §3

In data set [34] the test system is P388. The data set is described as follows: Antitumor activity in P-388 lymphocytic leukemia system at 25 mg/kg dose levels per injection. Type of data set: functional, Mus musculus. Put shortly:
as §1

Data set [35] concerns P388. Description: Antitumor activity in P-388 lymphocytic leukemia system and the difference in body weight calculated at 100 mg/kg dose levels per injection. Format: functional, Mus musculus.
Data set [36] relates to P388. Description: Compound was tested for antitumor activity in P-388 lymphocytic leukemia system and the difference in body weight was calculated at 12.5 mg/kg dose levels per injection. Type of data set: functional, Mus musculus.
In data set [37] the test system is P388. Description: Antitumor activity in P-388 lymphocytic leukemia system and the difference in body weight was calculated at 25 mg/kg dose levels per injection. The following applies: 25 mg/kg. Type of data set: functional, Mus musculus.
The test system of data set [38] is P388. The data set is described as follows: Antitumor activity in P-388 lymphocytic leukemia system and the difference in body weight was calculated at 50 mg/kg dose levels per injection. To be noted: 50 mg/kg. Format: functional, Mus musculus.
Data set [39] relates to P388. The data set is described as follows: Compound was tested for antitumor activity in P-388 lymphocytic leukemia system at 100 mg/kg dose levels per injection; 0/6. Type of data set: functional, Mus musculus. Put shortly: as §1
Data set [40] relates to P388. Description: Compound was tested for antitumor activity in P-388 lymphocytic leukemia system at 100 mg/kg dose levels per injection; 3/6. Format: functional, Mus musculus. Put shortly: as §1

Turning to `O=C1NC(=O)C2C3C=CC(C12)C1C2C(=O)NC(=O)C2C31` (centres undefined), in data set [1], the Solubility entry is “Insoluble”. For the same compound, the “Survivors at day 4” value came to 3 in the data set on P388 [2]; 5 in the data set with P388 [3]; 5 in the data set with P388 [4]; 6 in the data set with P388 [5]; 6 in the data set with P388 [6]; 6 with P388 [8]. In the data set with P388 [9], the “Survivors at day 4” value came out at 6. The T/C (usually the result in the treated group divided by that in the control group, in per cent) is 94% in the data set with P388 [7]; 177% in the data set with P388 [7] (100 mg/kg); 119% in the data set on P388 [11]; “Toxic” in the data set with P388 [12]; 149% and 142% in the data set on P388 [13] (25 mg/kg); 172% and 168% in the data set with P388 [14] (50 mg/kg). For the same compound, the Weight difference with P388 [7] is -3.4 g; with P388 [10], 0.2 g; in the data set on P388 [14] (50 mg/kg), -2.2 g and -2 g; in the data set on P388 [15] (200 mg/kg), -7.3 g and -3.1 g.

Turning to `CN1CCN(CN2C(=O)C3C4C=CC(C3C2=O)C2C3C(=O)N(CN5CCN(C)CC5)C(=O)C3C42)CC1.Cl` (centres undefined), the “Survivors at day 4” value with P388 [16] is 0; with P388 [17], 2; in the data set with P388 [18], 6; with P388 [19] it was 6; in the data set on P388 [20] it was 6. Besides, the Weight difference in the data set with P388 [21] is on record as 1.2 g; with P388 [22], -5.9 g; in the data set on P388 [23], -1.8 g; with P388 [24], -4.6 g. In addition, the figures for the T/C with P388 [25], in the data set with P388 [26] and in the data set on P388 [27] were 113%, 130% and 172%, respectively.

Consider `CC12C=CC(C)(C3C(=O)NC(=O)C31)C1C3C(=O)NC(=O)C3C12` (centres undefined), for which the Solubility entry in [1] is listed as “Insoluble”. For the same compound, the “Survivors at day 4” value in the data set with P388 [28], in the data set on P388 [5], with P388 [8] and with P388 [9] was 6 each time. For the same compound, the T/C was determined as 109% in the data set on P388 [7], 103% in the data set on P388 [13], 108% in the data set with P388 [14] and 97% in the data set on P388 [30]. Besides, the Weight difference is on record as -4.8 g in the data set on P388 [7], -1.5 g in the data set on P388 [29], -3.7 g in the data set with P388 [14] and -6.1 g in the data set with P388 [15].

In the case of `O=C1C2C3C=CC(C2C(=O)N1CO)C1C2C(=O)N(CO)C(=O)C2C31` (centres undefined), the Solubility in data set [31] was 0.8%. Further, the “Survivors at day 4” value with P388 [32] turned out to be 0; in the data set on P388 [6] it was 6; in the data set with P388 [34], 6; with P388 [8] it was 6; in the data set with P388 [39] it was 0; in the data set on P388 [40], 3. The T/C entry in the data set with P388 [33] was “Toxic”; with P388 [11], 105%; with P388 [12] it was “Toxic”; in the data set with P388 [13] (25 mg/kg) it was 140% and 157%; in the data set on P388 [14] (50 mg/kg), 195% and 208%. Also, the Weight difference in the data set on P388 [35] was -8.2 g; in the data set with P388 [36], -0.7 g; with P388 [37], -2.5 g and -3.3 g; with P388 [38], -5.6 g and -6.5 g.
